Measurements: ChEMBL document CHEMBL1125592, “Calcium channel blocking and positive inotropic activities of ethyl 5-cyano-1,4-dihydro-6-methyl-2-[(phenylsulfonyl)methyl]-4-aryl-3- pyridine-carboxylate and analogues. Synthesis and structure-activity relationships” (J Med Chem, 1991)

Key:
Oryctolagus cuniculus [1] = species: Oryctolagus cuniculus; assay: Vasoconstrictor effect at a concentration of 10e-5 M using nondepolarized isolated rings from rabbit.; type: functional
Oryctolagus cuniculus [2] = species: Oryctolagus cuniculus; assay: Vasoconstrictor effect at a concentration of 10e-7 M using partially depolarized isolated rings from rabbit.; type: functional
Oryctolagus cuniculus [3] = species: Oryctolagus cuniculus; assay: Vasoconstrictor effect at a concentration of 10e-8 M using nondepolarized isolated rings from rabbit.; type: functional
Oryctolagus cuniculus [4] = species: Oryctolagus cuniculus; assay: Vasoconstrictor effect at a concentration of 10e-8 M using partially depolarized isolated rings from rabbit.; type: functional
Oryctolagus cuniculus [5] = species: Oryctolagus cuniculus; assay: Vasoconstrictor effect at a concentration of 10e-5 M using partially depolarized isolated rings from rabbit.; type: functional
Oryctolagus cuniculus [6] = species: Oryctolagus cuniculus; assay: Vasoconstrictor effect at a concentration of 10e-6 M using nondepolarized isolated rings from rabbit.; type: functional
Oryctolagus cuniculus [7] = species: Oryctolagus cuniculus; assay: Vasoconstrictor effect at a concentration of 10e-6 M using partially depolarized isolated rings from rabbit.; type: functional
Oryctolagus cuniculus [8] = species: Oryctolagus cuniculus; assay: Vasoconstrictor effect at a concentration of 10e-7 M using nondepolarized isolated rings from rabbit.; type: functional
Oryctolagus cuniculus [9] = species: Oryctolagus cuniculus; assay: Vasoconstrictor effect at a concentration of 10e-9 M using nondepolarized isolated rings from rabbit.; type: functional
Oryctolagus cuniculus [10] = species: Oryctolagus cuniculus; assay: Vasoconstrictor effect at a concentration of 10e-9 M using partially depolarized isolated rings from rabbit.; type: functional
Oryctolagus cuniculus [11] = species: Oryctolagus cuniculus; assay: Vasoconstrictor effect at a concentration of 3 x 10e-8 M using nondepolarized isolated rings from rabbit.; type: functional
Oryctolagus cuniculus [12] = species: Oryctolagus cuniculus; assay: Vasoconstrictor effect at a concentration of 3 x 10e-8 M using partially depolarized isolated rings from rabbit.; type: functional
Oryctolagus cuniculus [13] = species: Oryctolagus cuniculus; assay: Vasoconstrictor effect at a concentration of 3 x 10e-9 M using nondepolarized isolated rings from rabbit.; type: functional
Oryctolagus cuniculus [14] = species: Oryctolagus cuniculus; assay: Vasoconstrictor effect at a concentration of 3 x 10e-9 M using partially depolarized isolated rings from rabbit.; type: functional
[15] = target: Voltage-gated L-type calcium channel (Rattus norvegicus, UniProt P22002+Q02485+P27732); assay: Affinity to bind dihydropyridine receptor (DHP receptor) by inhibiting the radioligand [3H]nitrendipine; type: protein assay
Summary of the method: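 [3H]nitrendipine displacement, rat brain cortical membranes. Each compound first screened at 1000 nM; if inhibition exceeded 40%, a four- to seven-point curve with unlabeled compound was run. IC50 generally mean of two experiments, each in triplicate. ">1000 nM" means under 40% inhibition of control binding at 1000 nM.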

Oryctolagus cuniculus [16] = species: Oryctolagus cuniculus; assay: Vasoconstrictor effect at a concentration of 10e-7 M in presence of nondepolarized isolated rings from rabbits.; type: functional
Oryctolagus cuniculus [17] = species: Oryctolagus cuniculus; assay: Vasoconstrictor effect at a concentration of 10e-7 M in presence of partially depolarized isolated rings from rabbits.; type: functional
Oryctolagus cuniculus [18] = species: Oryctolagus cuniculus; assay: Vasoconstrictor effect at a concentration of 10e-8 M in presence of nondepolarized isolated rings from rabbits.; type: functional
Oryctolagus cuniculus [19] = species: Oryctolagus cuniculus; assay: Vasoconstrictor effect at a concentration of 10e-8 M in presence of partially depolarized isolated rings from rabbits.; type: functional
Oryctolagus cuniculus [20] = species: Oryctolagus cuniculus; assay: Vasoconstrictor effect at a concentration of 10e-9 M in presence of partially depolarized isolated rings from rabbits.; type: functional
Oryctolagus cuniculus [21] = species: Oryctolagus cuniculus; assay: Vasoconstrictor effect at a concentration of 10e-9 M in presence of nondepolarized isolated rings from rabbits.; type: functional
Oryctolagus cuniculus [22] = species: Oryctolagus cuniculus; assay: Vasorelaxant effect at a concentration of 10e-4 M on rabbit aortic rings previously contracted with 1.0 uM Norepinephrine.; type: functional, Aorta; parameters: unit not given here
Summary of the method: (§1)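 Rabbit aortic rings precontracted with 50 mM KCl or 1.0 μM norepinephrine, then exposed to increasing concentrations of test agent. Relaxation recorded at each concentration.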

Oryctolagus cuniculus [23] = species: Oryctolagus cuniculus; assay: Vasorelaxant effect at a concentration of 10e-4 M on rabbit aortic rings previously contracted with 50 mM KCl.; type: functional, Aorta; parameters: unit not given here; summary of the method: as §1
Oryctolagus cuniculus [24] = species: Oryctolagus cuniculus; assay: Vasorelaxant effect at a concentration of 10e-5 M on rabbit aortic rings previously contracted with 1.0 uM Norepinephrine.; type: functional, Aorta; parameters: unit not given here; summary of the method: as §1
Oryctolagus cuniculus [25] = species: Oryctolagus cuniculus; assay: Vasorelaxant effect at a concentration of 10e-5 M on rabbit aortic rings previously contracted with 50 mM KCl.; type: functional, Aorta; parameters: unit not given here; summary of the method: as §1
Oryctolagus cuniculus [26] = species: Oryctolagus cuniculus; assay: Vasorelaxant effect at a concentration of 10e-6 M on rabbit aortic rings previously contracted with 1.0 uM Norepinephrine.; type: functional, Aorta; parameters: unit not given here; summary of the method: as §1
Oryctolagus cuniculus [27] = species: Oryctolagus cuniculus; assay: Vasorelaxant effect at a concentration of 10e-6 M on rabbit aortic rings previously contracted with 50 mM KCl.; type: functional, Aorta; parameters: unit not given here; summary of the method: as §1
Oryctolagus cuniculus [28] = species: Oryctolagus cuniculus; assay: Vasorelaxant effect at a concentration of 10e-7 M on rabbit aortic rings previously contracted with 1.0 uM Norepinephrine.; type: functional, Aorta; parameters: unit not given here; summary of the method: as §1
Oryctolagus cuniculus [29] = species: Oryctolagus cuniculus; assay: Vasorelaxant effect at a concentration of 10e-7 M on rabbit aortic rings previously contracted with 50 mM KCl.; type: functional, Aorta; parameters: unit not given here; summary of the method: as §1
Oryctolagus cuniculus [30] = species: Oryctolagus cuniculus; assay: Vasorelaxant effect at a concentration of 10e-8 M on rabbit aortic rings previously contracted with 1.0 uM Norepinephrine.; type: functional, Aorta; summary of the method: as §1
Oryctolagus cuniculus [31] = species: Oryctolagus cuniculus; assay: Vasorelaxant effect at a concentration of 10e-8 M on rabbit aortic rings previously contracted with 50 mM KCl.; type: functional, Aorta; summary of the method: as §1
Oryctolagus cuniculus [32] = species: Oryctolagus cuniculus; assay: Vasorelaxant effect at a concentration of 10e-9 M on rabbit aortic rings previously contracted with 1.0 uM Norepinephrine.; type: functional, Aorta; summary of the method: as §1
Oryctolagus cuniculus [33] = species: Oryctolagus cuniculus; assay: Vasorelaxant effect at a concentration of 10e-9 M on rabbit aortic rings previously contracted with 50 mM KCl.; type: functional, Aorta; summary of the method: as §1
Oryctolagus cuniculus [34] = species: Oryctolagus cuniculus; assay: Vasoconstrictor effect at a concentration of 10e-4 M in presence of nondepolarized isolated rings from rabbits.; type: functional
Oryctolagus cuniculus [35] = species: Oryctolagus cuniculus; assay: Vasoconstrictor effect at a concentration of 10e-4 M in presence of partially depolarized isolated rings from rabbits.; type: functional
Oryctolagus cuniculus [36] = species: Oryctolagus cuniculus; assay: Vasoconstrictor effect at a concentration of 10e-5 M in presence of nondepolarized isolated rings from rabbits.; type: functional
Oryctolagus cuniculus [37] = species: Oryctolagus cuniculus; assay: Vasoconstrictor effect at a concentration of 10e-5 M in presence of partially depolarized isolated rings from rabbits.; type: functional
Oryctolagus cuniculus [38] = species: Oryctolagus cuniculus; assay: Vasoconstrictor effect at a concentration of 10e-6 M in presence of partially depolarized isolated rings from rabbits.; type: functional
Rattus norvegicus [39] = species: Rattus norvegicus; assay: Compound was tested for its effect on coronary vasodilator in isolated rat hearts.; type: functional
Summary of the method: (§2)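 Coronary vasodilation and ventricular contractility measured in isolated Langendorff-perfused rat hearts. EC25 (concentration raising the parameter by 25%) given as mean ± SEM of four to six hearts.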

Rattus norvegicus [40] = species: Rattus norvegicus; assay: Compound was tested for its effect on ventricular contractility in isolated rat hearts.; type: functional, Cardiac ventricle; summary of the method: as §2
Rattus norvegicus [41] = species: Rattus norvegicus; assay: Cardiovascular activity in isolated rat heart, concentration producing 25% increase in CF (cardiac flow).; type: functional
Summary of the method: (§3)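 Isolated Langendorff-perfused rat heart. Coronary flow (CF), LV +dP/dtmax and heart rate recorded during exposure to test agent. Value is the concentration giving a 25% rise in CF or in LV +dP/dtmax, mean ± SE. At least two hearts per compound.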

Rattus norvegicus [42] = species: Rattus norvegicus; assay: Cardiovascular activity in isolated rat heart, concentration producing 25% increase in LV + dP/dtmax.; type: functional; summary of the method: as §3
Oryctolagus cuniculus [43] = species: Oryctolagus cuniculus; assay: Vasorelaxant effect at a concentration of 10e-10 M on rabbit aortic rings previously contracted with 1.0 uM Norepinephrine.; type: functional, Aorta
Summary of the method: (§4)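 They were then exposed to increasing concentrations of the test agent, and relaxation of the precontraction was recorded as calcium channel blocking activity.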

Oryctolagus cuniculus [44] = species: Oryctolagus cuniculus; assay: Vasorelaxant effect at a concentration of 10e-10 M on rabbit aortic rings previously contracted with 50 mM KCl.; type: functional, Aorta; summary of the method: as §4
Rattus norvegicus [45] = species: Rattus norvegicus; assay: Compound was tested for its effect on ventricular cantractility in isolated rat hearts.; type: functional, Cardiac ventricle; summary of the method: as §2

Row | SMILES | Vasoconstriction effect (Oryctolagus cuniculus [2]) | Vasoconstriction effect (Oryctolagus cuniculus [3]) | Vasoconstriction effect (Oryctolagus cuniculus [4]) | Vasoconstriction effect (Oryctolagus cuniculus [6]) | Vasoconstriction effect (Oryctolagus cuniculus [7]) | Vasoconstriction effect (Oryctolagus cuniculus [8]) | Vasoconstriction effect (Oryctolagus cuniculus [9]) | Vasoconstriction effect (Oryctolagus cuniculus [10]) | Vasoconstriction effect (Oryctolagus cuniculus [11]) | Vasoconstriction effect (Oryctolagus cuniculus [12]) | Vasoconstriction effect (Oryctolagus cuniculus [13]) | Vasoconstriction effect (Oryctolagus cuniculus [14]) | IC50 [15] [nM] | Vasorelaxant effect (Oryctolagus cuniculus [24]) | Vasorelaxant effect (Oryctolagus cuniculus [25]) | Vasorelaxant effect (Oryctolagus cuniculus [26]) | Vasorelaxant effect (Oryctolagus cuniculus [27]) | Vasorelaxant effect (Oryctolagus cuniculus [28]) | Vasorelaxant effect (Oryctolagus cuniculus [29]) | EC25 (Rattus norvegicus [39]) [µM] | other results
1 | NC[C@H](O)c1ccc(O)c(O)c1 [NOREPINEPHRINE] | 84.4 | 22.2 | 46.2 | 112.6 | 106.3 | 80.2 | 0 | 7.8 | 49.1 | 63.4 | 0 | 18.2 |  |  |  |  |  |  |  |  | Vasoconstriction effect (Oryctolagus cuniculus [1]): 151.3; Vasoconstriction effect (Oryctolagus cuniculus [5]): 137.2
2 | COC(=O)C1=C(C)NC(C)=C([N+](=O)[O-])C1c1ccccc1C(F)(F)F (stereo unspecified) | 82.1 | 0 | 32.4 | 15.9 | 93.2 | 10 | 0 | 3.2 | 1.5 | 59.2 | 0 | 10.2 |  |  |  |  |  |  |  |  | 
3 | CCOC(=O)C1=C(CS(=O)(=O)c2ccncc2)NC(C)=C(C#N)C1c1ccccc1C(F)(F)F (stereo in doubt; 54) |  |  |  |  |  |  |  |  |  |  |  |  | 271 | 0.7 | 53.8 | -2.3 | 6.2 | -1.8 | -9.1 | 0.284 | Vasoconstriction effect (Oryctolagus cuniculus [16]): 0; Vasoconstriction effect (Oryctolagus cuniculus [17]): 5; Vasoconstriction effect (Oryctolagus cuniculus [18]): 0; Vasoconstriction effect (Oryctolagus cuniculus [19]): 4.5; Vasoconstriction effect (Oryctolagus cuniculus [20]): 3.3; Vasoconstriction effect (Oryctolagus cuniculus [21]): 0; Vasorelaxant effect (Oryctolagus cuniculus [22]): 4.2; Vasorelaxant effect (Oryctolagus cuniculus [23]): 88.9; Vasorelaxant effect (Oryctolagus cuniculus [30]): -1.4; Vasorelaxant effect (Oryctolagus cuniculus [31]): -8.6; Vasorelaxant effect (Oryctolagus cuniculus [32]): -0.9; Vasorelaxant effect (Oryctolagus cuniculus [33]): -4.8; Vasoconstriction effect (Oryctolagus cuniculus [34]): 0; Vasoconstriction effect (Oryctolagus cuniculus [35]): 0; Vasoconstriction effect (Oryctolagus cuniculus [36]): 0; Vasoconstriction effect (Oryctolagus cuniculus [37]): 0; Vasoconstriction effect (Oryctolagus cuniculus [38]): 2.4; EC25 (Rattus norvegicus [40]): 0.535 µM; EC25 (Rattus norvegicus [41]): 0.29 µM; EC25 (Rattus norvegicus [42]): 0.47 µM
4 | COC(=O)C1=C(C)NC(C)=C(C(=O)OC)C1c1ccccc1[N+](=O)[O-] [NIFEDIPINE] |  |  |  |  |  |  |  |  |  |  |  |  |  | 6.1 | 92.6 | 3.5 | 89.4 | 1 | 65.8 |  | Vasorelaxant effect (Oryctolagus cuniculus [43]): -1; Vasorelaxant effect (Oryctolagus cuniculus [44]): -3.1; Vasorelaxant effect (Oryctolagus cuniculus [30]): -1.1; Vasorelaxant effect (Oryctolagus cuniculus [31]): 24.7; Vasorelaxant effect (Oryctolagus cuniculus [32]): -1.2; Vasorelaxant effect (Oryctolagus cuniculus [33]): -1.7
5 | CCOC(=O)C1=C(CS(=O)(=O)c2ccncc2)NC(C)=C(C#N)C1c1ccccc1C(F)(F)F (stereo in doubt; 54B) |  |  |  |  |  |  |  |  |  |  |  |  |  |  |  |  |  |  |  | 1.622 | EC25 (Rattus norvegicus [45]): 0.888 µM
6 | CCOC(=O)C1=C(CS(=O)(=O)c2ccncc2)NC(C)=C(C#N)C1c1ccccc1C(F)(F)F (stereo in doubt; 54A) |  |  |  |  |  |  |  |  |  |  |  |  | 152 |  |  |  |  |  |  | 0.128 | EC25 (Rattus norvegicus [45]): 0.701 µM
